Assay outcomes from PubChem.
A selection: hits, their analogues and other compounds. The true share with any hit is near 2.2%.
NR2F2 inh: blocks human COUP-TFII nuclear receptor; P24468; HEK293T NGFI-A luciferase reporter, luminescence; inhibition, % at 8.6 µM; hit rate 0.7% among 370,000;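 active means inhibition above a per-plate cutoff, mean inhibition of test wells between control levels plus 3 SD, cut at about 38% in these data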;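 further: cells cotransfected with COUP-TFII expression vector driving the NGFI-A reporter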
Target sequence (P24468 whole entry, looked up): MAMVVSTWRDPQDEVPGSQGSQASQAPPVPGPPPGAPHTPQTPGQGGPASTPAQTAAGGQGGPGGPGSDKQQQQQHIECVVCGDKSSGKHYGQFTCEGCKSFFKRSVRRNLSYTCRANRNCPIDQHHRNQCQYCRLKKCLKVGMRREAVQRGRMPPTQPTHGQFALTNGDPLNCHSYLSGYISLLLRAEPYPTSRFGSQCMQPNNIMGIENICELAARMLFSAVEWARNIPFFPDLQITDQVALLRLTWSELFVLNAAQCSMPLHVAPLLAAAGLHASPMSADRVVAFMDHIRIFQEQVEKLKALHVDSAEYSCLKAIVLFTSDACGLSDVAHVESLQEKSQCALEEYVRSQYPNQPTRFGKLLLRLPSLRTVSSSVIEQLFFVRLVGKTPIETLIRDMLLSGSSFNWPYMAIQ
SMARCA2 activ: activators of SMARCA2 function; activation, % at 9.1 µM; MG213 cells, MMTV-luciferase reporter, dexamethasone, overnight; hit rate 1% among 370,000; AID 652017; in the data active means activation above about 7.8%
NR2E3 ag-1: activates human NR2E3 receptor; Q9Y5X4; CHO-S Gal4-NCOR/VP16-NR2E3 two-hybrid, luciferase; inhibition of corepressor binding, % at 3.98 µM; hit rate 0.35% among 360,000; AID 602229;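 active means inhibition above the mean of all tested compounds plus 3 SD, cut at about 70% in these data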;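 further: higher means lower luciferase signal from less NR2E3 corepressor binding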
GalR3 antagonist: blocks the human galanin receptor 3 | HEK293 GalR3-CNG cAMP membrane potential fluorescence; galR3 body fused to GalR1 C-terminus | inhibition, % at 3 µM | hit rate 0.44% among 360,000;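 active means inhibition above the screen-wide average plus 3 SD, cut at about 13% in these data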;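 further: forskolin and galanin both at EC90 stimulate the cells; cAMP rise reported by CNG channel membrane potential dye signal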
Target sequence (O60755 1-299 limits assumed): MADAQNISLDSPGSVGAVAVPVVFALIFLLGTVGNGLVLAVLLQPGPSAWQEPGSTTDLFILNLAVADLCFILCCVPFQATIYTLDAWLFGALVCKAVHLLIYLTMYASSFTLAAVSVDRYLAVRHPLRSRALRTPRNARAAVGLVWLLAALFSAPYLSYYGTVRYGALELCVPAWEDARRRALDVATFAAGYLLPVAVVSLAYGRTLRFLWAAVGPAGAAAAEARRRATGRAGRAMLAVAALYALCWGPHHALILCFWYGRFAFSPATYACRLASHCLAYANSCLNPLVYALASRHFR
NR2E3 ag-2: agonists of human nuclear receptor NR2E3. Q9Y5X4. GST-NR2E3/biotin-RetCOR TR-FRET, 1536-well. inhibition of corepressor binding, % at 4.78 µM. hit rate 0.12% among 320,000;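 active means percent inhibition above the cutoff of mean plus 3 SD of all tested compounds, set per screening campaign, cut at about 20% in these data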
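System: GST-tagged NR2E3 plus biotinylated RetCOR corepressor; Amount: 1.35 nM GST-tagged NR2E3 final; Dosing: single nominal compound dose of 4.8 µM; Schedule: 5 h incubation at 4 °C; Technique: TR-FRET with europium anti-GST and streptavidin-D2, 340 nm excitation; Controls: biotin wells as high control, 0.6% DMSO wells as low control.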
NR2E3 ag confirm: NR2E3 agonism confirmed in two-hybrid assay; shares compounds with NR2E3 ag-1; CHO-S mammalian two-hybrid NR2E3-NCOR, luciferase luminescence; inhibition, % at 3.98 µM; hit rate 51% among 2,300; AID 624378;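 active means average inhibition above a cutoff equal to the mean inhibition of all tested compounds plus one SD, cut at about 70% in these data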
GAL4-VP16 luc: counter-screen for NR2E3 agonists: GAL4-VP16 reporter inhibitors; shares compounds with NR2E3 ag-1; CHO-S GAL4-VP16 luciferase reporter, luminescence; inhibition, % at 3.98 µM; hit rate 29% among 2,300; AID 624379;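 active means mean inhibition above a cutoff equal to the average over all tested compounds plus one standard deviation, cut at about 70% in these data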;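 further: luciferase from a UAS reporter driven by GAL4-VP16 transactivation; higher means less reporter light so more repression of VP16 activity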
GalR3 antag conf: GalR3 (human) antagonism, confirmation. inhibition, % at 3 µM. hit rate 59% among 1,600. HEK293 GalR3 CNG cAMP biosensor, membrane potential fluorescence; galR3 fused to GalR1 carboxy tail; challenged with forskolin and galanin at EC90. AID 652245. shares compounds with GalR3 antagonist;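 active means inhibition above the primary screen's cutoff, the mean inhibition of all screened compounds plus 3 SD, cut at about 13% in these data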
HEK-CNG parental: counter-screen for GalR3 antagonists: nonspecific agonists in parental HEK-CNG cells. shares compounds with GalR3 antagonist. HEK293-CNG parental cells, cAMP membrane potential fluorescence; normalised: DMSO wells 0%, forskolin wells 100%. activation, % at 3 µM. hit rate 10% among 1,600. AID 652268; in the data active means activation above about 1.3%
VP16 Luc counter: counter-screen for COUP-TFII antagonists: inhibitors of VP16 | HEK293 Gal4-VP16 luciferase reporter, luminescence | AID 687007 | shares compounds with NR2F2 inh | hit rate 25% among 2,500 | inhibition, % at 8.5 µM; in the data active means inhibition above about 13%
NR2F2 inh conf: confirmation of human COUP-TFII (NR2F2) inhibitors; shares compounds with NR2F2 inh; HEK293 NGFI-A luciferase reporter, luminescence; inhibition, % at 8.5 µM; hit rate 45% among 2,500; AID 687008;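 active means mean inhibition over three repeats above a set limit taken from the earlier primary screen, cut at about 38% in these data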
Each line names hits and unclear results; the compound was inactive in the other large screens (follow-up assays come after a bar, where shown).

CN1C(=O)N(c2nnc(C(C)(C)C)s2)C(=O)C1c1ccccc1 (centres undefined)	none
Cn1c(SCC(=O)NCCN2CCCCC2)nc2cccnc21	none (no result: NR2E3 ag-1, GalR3 antagonist, NR2E3 ag-2)
CC(C)(C)c1ccc(C(=O)O/N=C(\N)c2ccccc2)cc1	NR2F2 inh 86.1, NR2E3 ag-1 81.2 | NR2E3 ag confirm 78.5 | GAL4-VP16 luc 73.5 | VP16 Luc counter 66.5 | NR2F2 inh conf 90.7
CCC/C(=C1/c2ccccc2C(=O)N1c1ccccc1)c1c(C)noc1C	none (no result: NR2E3 ag-1, NR2E3 ag-2)
Fc1ccc(OCc2nc(-c3cccs3)no2)cc1	none
Cc1cc2c(NCCc3ccccc3)ncnc2s1	NR2F2 inh 50.0, GalR3 antagonist 96.8 | NR2E3 ag confirm 90.0 | GAL4-VP16 luc 73.3 | GalR3 antag conf 98.4 | HEK-CNG parental inactive | VP16 Luc counter inactive | NR2F2 inh conf inactive
CCOc1ccc(/C(CCC(=O)O)=N/NC(=S)NCCc2ccccc2)cc1	none | NR2E3 ag confirm inactive | GAL4-VP16 luc inactive
O=C(Nc1nc2ccccc2[nH]1)c1ccc(F)cc1	none
CC(C)(C)OC(=O)NCCc1nnc(SCC(=O)Nc2cccc(Cl)c2)o1	none
Brc1ccc2ncnc(NCc3ccccc3)c2c1	NR2F2 inh 57.9 | NR2E3 ag confirm 90.5 | GAL4-VP16 luc 85.0 | VP16 Luc counter 18.0 | NR2F2 inh conf 48.9
O=C(c1cnn2c(C(F)(F)F)cc(-c3ccccc3)nc12)N1CCCCC1c1cccnc1 (centres undefined)	none
Cc1c(C(C)C)c(=O)n(-c2ccc(S(=O)(=O)NCc3ccccc3)cc2)n1C	NR2F2 inh 63.3, NR2E3 ag-1 81.4, GalR3 antagonist 90.6 | NR2E3 ag confirm 94.2 | GAL4-VP16 luc 81.2 | GalR3 antag conf 101.6 | HEK-CNG parental inactive | VP16 Luc counter inactive | NR2F2 inh conf 53.2
CC(C)(C)OC(=O)NCCCCCc1cn([C@@H](CO)C(=O)NCCCCCCCCCCC(=O)N2CCN(C(=O)OC(C)(C)C)CC2)nn1	NR2F2 inh 69.4, GalR3 antagonist 87.8 | NR2E3 ag confirm 83.2 | GAL4-VP16 luc 74.2 | GalR3 antag conf 101.5 | HEK-CNG parental inactive | VP16 Luc counter inactive | NR2F2 inh conf 79.1
CCOC(=O)[C@@]12CCCC3=C1N(CCC3)C(=O)[C@H]2CC(=O)N1CCSCC1	none (no result: NR2E3 ag-1, GalR3 antagonist, NR2E3 ag-2)
Cc1cc(C)c(C#N)c(SCc2nnc(-c3ccccc3)o2)n1	NR2F2 inh 81.3, NR2E3 ag-1 88.2 | NR2E3 ag confirm 72.6 | GAL4-VP16 luc inactive | VP16 Luc counter 56.8 | NR2F2 inh conf 91.8
COC(=O)[C@]12C[C@H](CC(=O)NCCc3ccccc3OC)C(=O)N(Cc3cccc4ccccc34)C1=C[C@H](C1CCCC1)O[C@@H]2C	none (no result: NR2E3 ag-1, GalR3 antagonist, NR2E3 ag-2)
Cc1ccc(-c2nnc(SCC(=O)Nc3ccc(Oc4ccccc4)cc3)n2-c2ccc(Cl)cc2)cc1	none (no result: NR2E3 ag-1, GalR3 antagonist, NR2E3 ag-2)
c1ccc(CCNc2ncnc3ccccc23)cc1	NR2F2 inh 56.8, GalR3 antagonist 93.4 | NR2E3 ag confirm 88.7 | GAL4-VP16 luc inactive | VP16 Luc counter inactive | NR2F2 inh conf inactive
O=C(c1cc2nc(-c3ccc(F)cc3)cc(C(F)(F)F)n2n1)N1CCCCC1c1cccnc1 (centres undefined)	NR2F2 inh 41.2 | NR2E3 ag confirm 87.7 | GAL4-VP16 luc inactive | VP16 Luc counter inactive | NR2F2 inh conf 57.3
COC(=O)C[C@H]1CC[C@@H]2[C@H](COc3ccc(NC(=O)c4cccc(Cl)c4)cc3C(=O)N2C)O1	none (no result: NR2E3 ag-1, GalR3 antagonist, NR2E3 ag-2)
Cc1ccc(C#N)c(SCc2nnc(-c3ccc(Cl)cc3)o2)n1	NR2F2 inh 77.2, NR2E3 ag-1 71.7 | NR2E3 ag confirm 77.0 | GAL4-VP16 luc inactive | VP16 Luc counter 45.4 | NR2F2 inh conf 89.5
Cc1c(C(C)C)c(=O)n(-c2ccc(S(=O)(=O)NC3CCCCC3)cc2)n1C	NR2F2 inh 62.1, NR2E3 ag-1 71.7, GalR3 antagonist 41.1 | NR2E3 ag confirm 87.0 | GAL4-VP16 luc inactive | GalR3 antag conf 51.4 | HEK-CNG parental inactive | VP16 Luc counter inactive | NR2F2 inh conf 38.6
CC1CCCC/C1=N\NC(=S)NCCc1ccccc1 (centres undefined)	none | NR2E3 ag confirm inactive | GAL4-VP16 luc inactive
COc1ccc(CNC(=O)c2cccc3c(-c4cccnc4)coc23)cc1OC	NR2F2 inh 81.6, NR2E3 ag-1 97.0, GalR3 antagonist 88.7 (no result: NR2E3 ag-2) | NR2E3 ag confirm 96.3 | GAL4-VP16 luc 89.0 | GalR3 antag conf 106.0 | HEK-CNG parental inactive | VP16 Luc counter inactive | NR2F2 inh conf 74.7
COc1ccc(CNC(=O)c2cccc(S(=O)(=O)N3CCCCC3)c2)cc1OC	NR2F2 inh 64.3 | NR2E3 ag confirm inactive | GAL4-VP16 luc inactive | VP16 Luc counter inactive | NR2F2 inh conf 44.6
Cc1ccc(NC(=O)Cn2nnc(-c3ccncc3)n2)cc1C	none (no result: NR2E3 ag-1, GalR3 antagonist, NR2E3 ag-2)
COc1cccc(-c2c(C(=O)N/N=C/c3sccc3C)nnn2-c2nonc2N)c1	none (no result: GalR3 antagonist) | GalR3 antag conf inactive | HEK-CNG parental inactive
COC(=O)N1C[C@H](OCc2cn(-c3cc(Cl)cc(Cl)c3)nn2)[C@H](OCc2cn(-c3cc(Cl)cc(Cl)c3)nn2)C[C@@H]1c1ccccc1Br	none (no result: NR2E3 ag-1, NR2E3 ag-2)
CCCCNC1=CC(=O)C(=O)c2ccccc21	none
NC(=O)c1ccc(N2CCN(S(=O)(=O)c3ccccc3)CC2)c([N+](=O)[O-])c1	NR2F2 inh 53.6, NR2E3 ag-1 74.3, GalR3 antagonist 32.5 | NR2E3 ag confirm 87.0 | GAL4-VP16 luc inactive | GalR3 antag conf 115.6 | HEK-CNG parental inactive | VP16 Luc counter inactive | NR2F2 inh conf 42.9
